Laboratory results as given in ChEMBL document CHEMBL1649165, “Activity profile in vitro of micafungin against Spanish clinical isolates of common and emerging species of yeasts and molds” (2009).
Values after ≈ are worked out from the molar mass of the structure shown.

How the values were obtained:
Assay type in all cases: functional
[1] = test system: Trichosporon ovoides; test: Antimicrobial activity against Trichosporon ovoides by broth microdilution method
Procedure, shortened: (§1)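 Nonfermentative yeast clinical isolates (Rhodotorula, Trichosporon) tested by broth microdilution. The EUCAST yeast recommendations were followed strictly, with one minor modification to improve growth. MIC was read as the endpoint.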

[2] = test system: Pichia norvegensis; test: Antimicrobial activity against Candida norvegensis by broth microdilution method
Procedure, shortened: (§2)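 Clinical isolates from human patients, tested by broth microdilution using the AFST-EUCAST reference procedure for fermentative yeasts. The MIC was read per that reference method.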

[3] = test system: Clavispora lusitaniae; test: Antimicrobial activity against Candida lusitaniae by broth microdilution method; procedure, shortened: as §2
[4] = test system: Kluyveromyces marxianus; test: Antimicrobial activity against Candida kefyr by broth microdilution method; procedure, shortened: as §2
[5] = test system: Pichia kudriavzevii; test: Antimicrobial activity against Candida krusei by broth microdilution method; procedure, shortened: as §2
[6] = test system: Candida orthopsilosis; test: Antimicrobial activity against Candida orthopsilosis by broth microdilution method; conditions: Lodderomyces orthopsilosis; procedure, shortened: as §2
[7] = test system: Trichosporon domesticum; test: Antimicrobial activity against Trichosporon mycotoxinivorans by broth microdilution method; conditions: Apiotrichum domesticum
Procedure, shortened: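 Spanish human clinical isolates were tested as nonfermentative yeasts by broth microdilution. The method strictly followed the EUCAST recommendations, with a minor modification to improve growth, and the read-out was the MIC.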

[8] = test system: Saccharomyces cerevisiae; test: Antimicrobial activity against Saccharomyces cerevisiae by broth microdilution method
[9] = test system: Yarrowia lipolytica; test: Antimicrobial activity against Yarrowia lipolytica by broth microdilution method
[10] = test system: Torulaspora delbrueckii; test: Antimicrobial activity against Candida coliculosa by broth microdilution method; procedure, shortened: as §2
[11] = test system: Candida tropicalis; test: Antimicrobial activity against Candida tropicalis by broth microdilution method; procedure, shortened: as §2
[12] = test system: Debaryomyces hansenii; test: Antimicrobial activity against Candida famata by broth microdilution method; procedure, shortened: as §2
[13] = test system: Trichosporon asahii; test: Antimicrobial activity against Trichosporon asahii by broth microdilution method; procedure, shortened: as §1
[14] = test system: Ustilago; test: Antimicrobial activity against Ustilago spp by broth microdilution method
[15] = test system: Naganishia albida; test: Antimicrobial activity against Cryptococcus albidus by broth microdilution method
Procedure, shortened: (§3)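 Clinical isolates of nonfermentative yeasts, tested by broth microdilution following EUCAST recommendations. The only change from that method was a minor modification to improve growth.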

[16] = test system: Papiliotrema laurentii; test: Antimicrobial activity against Cryptococcus laurentii by broth microdilution method; procedure, shortened: as §3
[17] = test system: Magnusiomyces capitatus; test: Antimicrobial activity against Dipodascus capitatus by broth microdilution method
[18] = test system: Trichosporon dermatis; test: Antimicrobial activity against Trichosporon dermatis by broth microdilution method; conditions: Cutaneotrichosporon dermatis; procedure, shortened: as §1
[19] = test system: Candida metapsilosis; test: Antimicrobial activity against Candida metapsilosis by broth microdilution method; conditions: Lodderomyces metapsilosis; procedure, shortened: as §2
[20] = test system: Nakaseomyces glabratus; test: Antimicrobial activity against Candida glabrata by broth microdilution method; procedure, shortened: as §2
[21] = test system: Diutina rugosa; test: Antimicrobial activity against Candida rugosa by broth microdilution method; procedure, shortened: as §2
[22] = test system: Candida parapsilosis; test: Antimicrobial activity against Candida parapsilosis by broth microdilution method; conditions: Lodderomyces parapsilosis; procedure, shortened: as §2
[23] = test system: Trichosporon inkin; test: Antimicrobial activity against Trichosporon inkin by broth microdilution method; procedure, shortened: as §1
[24] = test system: Geotrichum candidum; test: Antimicrobial activity against Galactomyces geotrichum by broth microdilution method
[25] = test system: Rhodotorula glutinis; test: Antimicrobial activity against Rhodotorula glutinis by broth microdilution method; procedure, shortened: as §1
[26] = test system: [Candida] zeylanoides; test: Antimicrobial activity against Candida zeylanoides by broth microdilution method; conditions: Dujonia zeylanoides; procedure, shortened: as §2
[27] = test system: Candida albicans; test: Antimicrobial activity against Candida albicans by broth microdilution method; procedure, shortened: as §2
[28] = test system: Wickerhamomyces anomalus; test: Antimicrobial activity against Candida pelliculosa by broth microdilution method; conditions: Hansenula anomala; procedure, shortened: as §2
[29] = test system: [Candida] inconspicua; test: Antimicrobial activity against Candida inconspicua by broth microdilution method; conditions: Pichia inconspicua; procedure, shortened: as §2
[30] = test system: Cryptococcus deneoformans; test: Antimicrobial activity against Cryptococcus neoformans var. neoformans by broth microdilution method; procedure, shortened: as §3
[31] = test system: Rhodotorula mucilaginosa; test: Antimicrobial activity against Rhodotorula mucilaginosa by broth microdilution method; procedure, shortened: as §1
[32] = test system: Kazachstania pintolopesii; test: Antimicrobial activity against Candida pintolopesii by broth microdilution method; conditions: Arxiozyma pintolopesii; procedure, shortened: as §2
[33] = test system: Meyerozyma guilliermondii; test: Antimicrobial activity against Candida guilliermondii by broth microdilution method; procedure, shortened: as §2
[34] = test system: [Candida] intermedia; test: Antimicrobial activity against Candida intermedia by broth microdilution method; conditions: Sungouiella intermedia; procedure, shortened: as §2
[35] = test system: Trichosporon; test: Antimicrobial activity against Trichosporon spp. by broth microdilution method; procedure, shortened: as §1
[36] = test system: Trichosporon jirovecii; test: Antimicrobial activity against Trichosporon jirovecii by broth microdilution method; conditions: Cutaneotrichosporon jirovecii; procedure, shortened: as §1

OC(Cn1cncn1)(Cn1cncn1)c1ccc(F)cc1F [FLUCONAZOLE]
MIC50 [1]: 16 µg/mL (≈ 52.2 µM) | MIC90 [1]: > 64 µg/mL | MIC50 [2]: 8 µg/mL (≈ 26.1 µM) | MIC90 [2]: > 64 µg/mL | MIC50 [3]: 0.25 µg/mL (≈ 0.816 µM) | MIC90 [3]: 1 µg/mL (≈ 3.27 µM) | MIC50 [4]: 0.25 µg/mL (≈ 0.816 µM) | MIC90 [4]: 0.5 µg/mL (≈ 1.63 µM) | MIC50 [5]: 32 µg/mL (≈ 104 µM) | MIC90 [5]: > 64 µg/mL | MIC50 [6]: 8 µg/mL (≈ 26.1 µM) | MIC90 [6]: > 64 µg/mL | MIC50 [7]: 16 µg/mL (≈ 52.2 µM) | MIC90 [7]: > 64 µg/mL | MIC50 [8]: 4 µg/mL (≈ 13.1 µM) | MIC90 [8]: > 64 µg/mL | MIC50 [9]: 8 µg/mL (≈ 26.1 µM) | MIC90 [9]: > 64 µg/mL | MIC50 [10]: 8 µg/mL (≈ 26.1 µM) | MIC90 [10]: > 64 µg/mL | MIC50 [11]: 0.25 µg/mL (≈ 0.816 µM) | MIC90 [11]: 2 µg/mL (≈ 6.53 µM) | MIC50 [12]: 8 µg/mL (≈ 26.1 µM) | MIC90 [12]: > 64 µg/mL | MIC50 [13]: 16 µg/mL (≈ 52.2 µM) | MIC90 [13]: > 64 µg/mL | MIC50 [14]: 16 µg/mL (≈ 52.2 µM) | MIC90 [14]: > 64 µg/mL | MIC50 [15]: 16 µg/mL (≈ 52.2 µM) | MIC90 [15]: > 64 µg/mL | MIC50 [16]: 16 µg/mL (≈ 52.2 µM) | MIC90 [16]: > 64 µg/mL | MIC50 [17]: 16 µg/mL (≈ 52.2 µM) | MIC90 [17]: 32 µg/mL (≈ 104 µM) | MIC50 [18]: 16 µg/mL (≈ 52.2 µM) | MIC90 [18]: > 64 µg/mL | MIC50 [19]: 8 µg/mL (≈ 26.1 µM) | MIC90 [19]: > 64 µg/mL | MIC50 [20]: 4 µg/mL (≈ 13.1 µM) | MIC90 [20]: 32 µg/mL (≈ 104 µM) | MIC50 [21]: 8 µg/mL (≈ 26.1 µM) | MIC90 [21]: > 64 µg/mL | MIC50 [22]: 0.5 µg/mL (≈ 1.63 µM) | MIC90 [22]: 1 µg/mL (≈ 3.27 µM) | MIC50 [23]: 4 µg/mL (≈ 13.1 µM) | MIC90 [23]: 4 µg/mL (≈ 13.1 µM) | MIC50 [24]: 64 µg/mL (≈ 209 µM) | MIC90 [24]: > 64 µg/mL | MIC50 [25]: 16 µg/mL (≈ 52.2 µM) | MIC90 [25]: > 64 µg/mL | MIC50 [26]: 8 µg/mL (≈ 26.1 µM) | MIC90 [26]: > 64 µg/mL | MIC50 [27]: 0.12 µg/mL (≈ 0.392 µM) | MIC90 [27]: 0.25 µg/mL (≈ 0.816 µM) | MIC50 [28]: 8 µg/mL (≈ 26.1 µM) | MIC90 [28]: > 64 µg/mL | MIC50 [29]: 8 µg/mL (≈ 26.1 µM) | MIC90 [29]: > 64 µg/mL | MIC50 [30]: 16 µg/mL (≈ 52.2 µM) | MIC90 [30]: > 64 µg/mL | MIC50 [31]: > 64 µg/mL | MIC90 [31]: > 64 µg/mL | MIC50 [32]: 8 µg/mL (≈ 26.1 µM) | MIC90 [32]: > 64 µg/mL | MIC50 [33]: 4 µg/mL (≈ 13.1 µM) | MIC90 [33]: > 64 µg/mL | MIC50 [34]: 8 µg/mL (≈ 26.1 µM) | MIC90 [34]: > 64 µg/mL | MIC50 [35]: 16 µg/mL (≈ 52.2 µM) | MIC90 [35]: > 64 µg/mL | MIC50 [36]: 16 µg/mL (≈ 52.2 µM) | MIC90 [36]: > 64 µg/mL
